Each structure is given as a SMILES string. The source made the active and inactive calls.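 How the source made its calls, unless noted: active means current rise at least 3 SD above the untreated control mean in each of two repeat wells; inactive means the rest.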

Potassium voltage-gated channel subfamily KQT member 1 (Homo sapiens), sequence (P51787 whole entry, looked up): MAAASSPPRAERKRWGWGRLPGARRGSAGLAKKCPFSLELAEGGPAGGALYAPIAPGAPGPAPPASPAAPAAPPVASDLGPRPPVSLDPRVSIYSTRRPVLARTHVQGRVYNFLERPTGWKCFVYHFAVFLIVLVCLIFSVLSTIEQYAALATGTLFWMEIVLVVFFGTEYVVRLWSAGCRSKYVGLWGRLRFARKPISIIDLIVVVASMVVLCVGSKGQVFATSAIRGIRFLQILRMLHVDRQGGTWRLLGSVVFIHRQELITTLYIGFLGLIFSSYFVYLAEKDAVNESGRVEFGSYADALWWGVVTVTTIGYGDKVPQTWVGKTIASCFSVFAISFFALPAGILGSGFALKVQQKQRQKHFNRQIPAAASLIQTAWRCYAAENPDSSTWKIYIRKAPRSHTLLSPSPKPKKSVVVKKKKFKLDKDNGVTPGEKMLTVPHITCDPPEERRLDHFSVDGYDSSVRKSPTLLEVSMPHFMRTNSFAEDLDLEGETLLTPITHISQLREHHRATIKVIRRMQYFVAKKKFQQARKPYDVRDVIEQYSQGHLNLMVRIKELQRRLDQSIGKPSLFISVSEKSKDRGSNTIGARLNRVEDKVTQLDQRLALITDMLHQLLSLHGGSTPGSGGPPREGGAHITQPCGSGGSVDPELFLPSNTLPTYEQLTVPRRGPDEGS

In the first assay the target is Potassium voltage-gated channel subfamily KQT member 2 (Rattus norvegicus) (UniProt O88943). Kind of assay: KCNQ2 thallium flux enhancement – KCNQ2-CHO-K1 cells, selectivity assay for KCNQ1 potentiator project (AID 493009;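 active means mean duplicate potentiation above the buffer control mean plus 5 SD of buffer wells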;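 further: assay conditions were tuned for KCNQ1 rather than KCNQ2 modulators; signal is max minus min fluorescence divided by baseline after thallium stimulus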). The settings on record: FluxOR thallium flux fluorescence, at 10 µM; hits give high values, scaled: buffer 0, activator control 100.
Potassium voltage-gated channel subfamily KQT member 2 (Rattus norvegicus), sequence (O88943 whole entry, looked up): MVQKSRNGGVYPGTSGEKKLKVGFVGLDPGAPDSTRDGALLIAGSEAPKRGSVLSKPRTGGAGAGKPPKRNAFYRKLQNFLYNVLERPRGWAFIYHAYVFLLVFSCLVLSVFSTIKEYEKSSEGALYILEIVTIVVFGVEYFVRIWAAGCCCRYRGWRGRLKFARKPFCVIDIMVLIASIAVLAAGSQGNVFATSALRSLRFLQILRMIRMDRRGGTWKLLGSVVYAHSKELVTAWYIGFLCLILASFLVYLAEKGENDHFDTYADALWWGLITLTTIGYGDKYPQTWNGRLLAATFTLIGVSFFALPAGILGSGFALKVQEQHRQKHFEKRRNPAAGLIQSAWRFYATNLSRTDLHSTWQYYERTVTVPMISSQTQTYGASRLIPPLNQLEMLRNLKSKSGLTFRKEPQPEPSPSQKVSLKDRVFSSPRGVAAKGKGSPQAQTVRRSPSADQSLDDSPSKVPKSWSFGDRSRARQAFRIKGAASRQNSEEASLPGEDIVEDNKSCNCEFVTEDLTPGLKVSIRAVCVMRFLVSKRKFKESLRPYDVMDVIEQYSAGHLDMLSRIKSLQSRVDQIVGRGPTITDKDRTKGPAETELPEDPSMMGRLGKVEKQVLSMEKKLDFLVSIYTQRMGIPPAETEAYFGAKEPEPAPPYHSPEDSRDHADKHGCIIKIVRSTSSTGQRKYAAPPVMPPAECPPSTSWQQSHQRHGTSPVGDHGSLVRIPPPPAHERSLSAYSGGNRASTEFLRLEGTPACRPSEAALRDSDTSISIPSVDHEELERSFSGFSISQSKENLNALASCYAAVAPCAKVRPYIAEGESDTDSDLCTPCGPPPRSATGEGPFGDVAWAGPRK
As to `Cc1ccc2cccnc2c1NC(=S)NC(=O)c1ccccc1`, the outcome was inactive.
Still for that read-out and setting: to `COc1ccc(-n2nc(C(=O)NCC(=O)N3CCC(C(N)=O)CC3)c3ccccc3c2=O)cc1` belongs “inactive”; to `O=C(NCc1cccs1)C1CC(c2ccccc2O)=NO1` (stereo not drawn), “inactive”.

Another assay concerns the target Potassium voltage-gated channel subfamily KQT member 1 (Homo sapiens) (UniProt P51787). Kind of assay: KCNQ1 activators by electrophysiology – IonWorks patch clamp, KCNQ1-CHO cells, orthogonal assay for KCNQ1 potentiator project, confirmation (AID 493184).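 On current potentiation: percent change of the same well's current before compound addition so 0% = no change.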 The settings on record: automated patch clamp current, at 10 µM; hits give high values. The method, boiled down: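 Material: KCNQ1-expressing CHO cells; doses: 10 µM final, single point; probe or stimulus: voltage step from -90 mV holding to +40 mV, 2,000 ms; signal: automated voltage clamp, amphotericin B perforated patch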
As to `CSC(C(=O)c1cc2ccccc2o1)c1ccccc1` (stereo not drawn), the outcome was inactive.
Still for that read-out and setting: for `Cc1cc(C(=O)N/N=C/c2cccs2)no1` the value was “inactive”; for `Cc1cccc(NC(=S)N/N=C(\c2ccccc2)C(C)C)c1`, “inactive”.
Take `O=C(CC(=O)c1ccccc1O)c1cccc(F)c1`: the result was inactive.
The same measure, in the same setting: to `CS(=O)(=O)N1CCN(c2ccccc2NC(=O)CSc2nnc(-c3ccco3)o2)CC1` belongs “inactive”.
Same read-out and setting: for `O=C(NC(=S)N1CCCC1)c1ccc(Cl)cc1` the value was “inactive”; for `Cc1ccc(C(=O)NNC(=O)CCCCC(=O)NNC(=O)c2ccc(C)cc2)cc1`, “inactive”; for `CN(C)S(=O)(=O)c1ccc(Cl)c(NC(=O)CN2CCCCCC2)c1`, “inactive”.
On the same count and under the same terms, for `O=C(COC(=O)CNC(=O)c1ccc(Cl)cc1Cl)Nc1cccc(S(=O)(=O)N2CCCC2)c1` the value was “inactive”; for `COc1cc(/C=N/NC(=O)c2ccoc2C)ccc1OCCN1CCCCC1`, “inactive”; for `CCc1ccc(S(=O)(=O)NC(=S)NC2CCCCC2)cc1`, “inactive”.
In the case of `COc1cccc(C=O)c1OCCCOc1cccc2cccnc12`, the outcome was inactive.
Same read-out and setting: to `Cc1ccc2nsnc2c1S(=O)(=O)Nc1cccc2nsnc12` belongs “inactive”; to `CCOC(=O)c1n[nH]n2c1nc(=S)c1ccccc12`, “inactive”; to `CCCNC1=CC(=O)CC(C)(C)C1`, “inactive”.
Still for that read-out and setting: for `COC(=O)[C@@H]1CCCN1C(=O)CCc1nnc(CCC2CCCCC2)o1` the value was “inactive”.
The same measure, in the same setting: to `CC(C)c1nc2sc3c(=S)nc[nH]c3c2c2c1CCC2` belongs “inactive”.
In the case of `O=C(c1ccc(COc2ccc(Cl)cc2)o1)N1CCN(Cc2ccc3c(c2)OCO3)CC1`, the result was inactive.
The same measure, in the same setting: for `O=C(/C=C/c1ccc(Br)cc1)NC(=S)Nc1ccc(S(=O)(=O)Nc2nccs2)cc1` the value was “inactive”; for `CN1C(=O)NC(c2ccc(O)cc2)C(C(=O)c2cccs2)C1(O)C(F)(F)F` (stereo not drawn), “inactive”.
As to `O=C(Nc1nnc(-c2ccc3c(c2)CCCC3)o1)c1c(F)cccc1F`, the current potentiation was 20.7% (active).
On to `O=C(N/N=C/c1ccccn1)c1cc(-c2ccc(Br)cc2)nc2ccccc12`, for which the outcome was inactive.
The same measure, in the same setting: for `CCSc1nnc(NC(=O)C2C3C=CC(C3)C2C(=O)O)s1` (stereo not drawn) the value was “inactive”.
With `COc1ccc(-c2cc3nc(C)c(CCC(=O)NC(C)CCc4ccco4)c(C)n3n2)c(OC)c1` (stereo not drawn), the result was inactive.
Same read-out and setting: to `COC(=O)c1ccccc1NC(=O)Cn1c(=O)n(Cc2ccccc2)c(=O)c2c(C)c(C)sc21` belongs “inactive”.
On the same count and under the same terms, for `CC1=NN(C(=O)c2csc(C(C)C)c2)C(O)(C(F)(F)F)C1` (stereo not drawn) the value was “inactive”; for `CC(OC(=O)CC1Sc2ccccc2NC1=O)C(=O)NC1CCCC1` (stereo not drawn), “inactive”; for `O=C(c1ccccc1[N+](=O)[O-])N1CCN(c2ccc(N3CCOCC3)nn2)CC1`, “inactive”.
On the same count and under the same terms, to `COc1cc(CNCc2ccccn2)ccc1OCc1c(Cl)cccc1Cl` belongs “inactive”.
Regarding `CCCn1c(=S)[nH]c2ccc(C(F)(F)F)cc21`, the outcome was inactive.
The same measure, in the same setting: for `NC(=O)NC(=O)C[n+]1cccc(/C=N/O)c1` the value was “inactive”; for `COc1cc(OC)cc(C(=O)Nc2nnc(SCC(=O)NCc3ccco3)s2)c1`, “inactive”; for `N#Cc1cn(CC(=O)NCC2CCCO2)c2ccccc12` (stereo not drawn), “inactive”.
The same measure, in the same setting: for `Fc1ccc(-n2nnc(-c3ccccc3)n2)cc1` the value was “inactive”; for `Oc1c(N=NC(=S)Nc2ccccc2F)c2ccccc2n1Cc1ccccc1F`, “inactive”; for `O=C(O)c1cnn(-c2ccccc2)c1-c1ccncc1`, “inactive”.
As for `Cc1ccc(C(=O)N/C(=C\c2ccc(-c3ccccc3[N+](=O)[O-])o2)C(=O)NCCCN2CCOCC2)cc1`, the outcome was inactive.
On the same count and under the same terms, to `Cc1ccc2cccnc2c1NC(=S)NC(=O)c1ccccc1` belongs “inactive”; to `COc1ccc(-n2nc(C(=O)NCC(=O)N3CCC(C(N)=O)CC3)c3ccccc3c2=O)cc1`, “inactive”; to `O=C(NCc1cccs1)C1CC(c2ccccc2O)=NO1` (stereo not drawn), “inactive”.
